Shown are actives, neighbours in structure and some others; about 2% of the full set was active somewhere.
UCH37 DUB inh = blocks the human deubiquitinase UCH37 | Q9Y5K5 | purified proteasome/UCH37, Ub-AMC cleavage fluorescence | inhibition, % (concentration not given with the values) | 330,000 tested, 0.33% active;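 active = mean inhibition over replicate wells above about 20%, limit read from the data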;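 note: 0% = compound-free wells with enzyme and 100% = wells lacking proteasome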
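Schedule: 30 min plus 25 min, room temperature / Material: human UCH37 within purified proteasomes / Technique: AMC fluorescence intensity at 355/460 nm / Buffer or medium: pH 7.4 Tris-HCl (50 mM) with ovalbumin, ATP-MgCl2, DTT / Controls: wells without proteasome as full block, compound-free enzyme plus substrate as uninhibited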
GSTO1 inh = GSTO1 inhibition, counter-screen for RBBP9 inhibitors | inhibition, % at 5.96 µM | P78417 | recombinant GSTO1, activity-based probe fluorescence polarization | AID 1974 | 300,000 tested, 1.1% active;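 active = inhibition above the campaign mean inhibition plus 3 SD, cut at about 35% in these data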;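 note: 0% = GSTO1-1 with DMSO and 100% = wells lacking GSTO1-1 enzyme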
Fh CTSL1 inh = cathepsin L1 inhibition, PFM18AAP counter-screen. recombinant F. hepatica cathepsin L1, Z-Leu-Arg-MCA fluorescence. inhibition, % at 5.96 µM. 300,000 tested, 0.49% active. AID 1906;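 active = inhibition above the mean of all tested compounds plus 3 SD, set per screening campaign, cut at about 17% in these data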;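 note: 0% = plate median of test compound wells and 100% = 1 µM Z-Phe-Ala-diazomethylketone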
PAD4 inh = blocks human protein arginine deiminase 4; AID 485272; 330,000 tested, 0.41% active; recombinant PAD4, RCA probe fluorescence polarization; inhibition, % at 6.36 µM;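 active = percent inhibition above a cutoff equal to the mean of all tested compounds plus 3 SD, cut at about 15% in these data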;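 note: 0% = PAD4 with RCA probe and DMSO and 100% = probe without PAD4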
PP5 primary = PP5 (human) phosphatase inhibition; P53041; purified PP5c, OMFP substrate fluorescence; inhibition, % at 6.7 µM; 320,000 tested, 0.18% active; AID 1987;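 active = inhibition above the campaign's mean inhibition across all tested compounds plus 3 SD, cut at about 9.5% in these data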;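 note: 0% = DMSO only and 100% = 100 µM cantharidin control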
Target sequence (P53041 whole entry, looked up): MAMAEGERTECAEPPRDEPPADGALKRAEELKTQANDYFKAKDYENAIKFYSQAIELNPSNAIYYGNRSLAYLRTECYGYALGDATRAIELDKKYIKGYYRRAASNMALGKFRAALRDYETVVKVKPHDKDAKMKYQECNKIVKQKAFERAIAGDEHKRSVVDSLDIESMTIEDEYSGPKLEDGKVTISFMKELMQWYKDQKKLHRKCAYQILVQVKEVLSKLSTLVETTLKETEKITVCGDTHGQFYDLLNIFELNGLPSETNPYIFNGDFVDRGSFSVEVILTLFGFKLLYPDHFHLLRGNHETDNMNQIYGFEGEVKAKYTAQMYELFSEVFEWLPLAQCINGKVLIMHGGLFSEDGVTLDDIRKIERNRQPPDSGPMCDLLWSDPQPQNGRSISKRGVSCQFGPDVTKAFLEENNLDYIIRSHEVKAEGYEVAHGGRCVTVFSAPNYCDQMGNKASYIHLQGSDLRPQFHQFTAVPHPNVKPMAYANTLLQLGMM
Apaf1 inhib = inhibitors of human Apaf-1 apoptosome; O14727; reconstituted apoptosome caspase-3 activity, DEVD-Rh110 fluorescence; inhibition, % at 20 µM; 330,000 tested, 0.71% active; AID 489030; active = inhibition of at least 40% at 20 µM;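 note: plate controls were DMSO wells for no effect and DEVD-CHO caspase inhibitor wells for full effect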
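System: Apoptosome proteins | Medium: Hepes pH 7.5 with detergent and BSA | Also added: Cytochrome c trigger plus (Z-DEVD)2-Rh110 caspase-3 substrate | Incubation: 30 min compound preincubation, 50 min activation, room temperature | Detection: Rhodamine 110 fluorescence at Ex 480/Em 540 nm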
GSTO1 inh conf = GSTO1 (human) inhibition, confirmation; shares compounds with GSTO1 inh; recombinant GSTO1, probe fluorescence polarization; inhibition, % at 5.96 µM; 2,400 tested, 54% active; AID 2176;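 active = inhibition above the primary screen's cutoff, its mean inhibition plus 3 SD, cut at about 35% in these data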;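 note: loss of polarization as inhibitors block binding of rhodamine sulfonate ester activity probe; 0% = GSTO1 with DMSO and 100% = wells lacking GSTO1 enzyme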
GSTO1 ABPP inh = GSTO1 (human) inhibition by gel ABPP; shares compounds with GSTO1 inh; recombinant GSTO1, gel ABPP SE-Rh probe fluorescence; inhibition, % at 1 µM; 130 tested, 30% active; AID 463110;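 active = inhibition of the enzyme GSTO1 above about 75%, limit read from the data; inactive = inhibition below that limit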
Numbers without * were called inactive; i = inactive; / = no result shown.

SMILES	UCH37 DUB inh	GSTO1 inh	Fh CTSL1 inh	PAD4 inh	PP5 primary	Apaf1 inhib	GSTO1 inh conf	others
CC1CN(C(=S)Nc2ccc(Cl)cc2)CC(C)O1 (configuration not stated)	1	4	-5	-6	-1	4	/
N#Cc1c(N)nc2c3c(sc(=N)c2c1N)NC(=O)CC3c1ccccc1 (configuration not stated)	-115	-12	11	-2	1	16	/
COc1ccc(S(=O)(=O)n2oc(=O)cc2-c2ccccc2)cc1OC	2	40*	2	3	0	-7	-1
COC(=O)c1ccc(N2NC(=O)/C(=C/c3cc(OC)c(OC)c(OC)c3)C2=O)cc1	7	23	3	-7	2	-1	/
Cc1ccc(C(=O)Nc2nnc(CC(=O)N/N=C/c3ccc(O)c(O)c3)s2)cc1	/	38*	9	-12	-1	15	31
COc1ccccc1CON=Cc1cccn1-c1nccc(N(C)C)c1C#N	3	/	/	/	/	/	/
O=C(CNS(=O)(=O)c1ccc([N+](=O)[O-])cc1)NN=Cc1ccc(O)cc1	2	/	/	/	/	/	/
O=S(=O)(Nc1ccc(O)c2ccccc12)c1ccc(F)cc1	3	64*	-2	3	-1	38	11
O=C(CCl)N(CCc1ccccc1)CCc1ccccc1	/	79*	39*	9	0	17	96*	GSTO1 ABPP inh=82*
O=C1NC(=O)C(c2ccccc2[N+](=O)[O-])=C1Nc1ccc(O)c(Cl)c1	1	64*	1	46*	0	28	49*
CC[n+]1ccc(C[n+]2ccccc2)c2ccccc21	2	49*	10	-8	-1	/	7
CCOc1ccccc1NC(=O)c1oc2ccccc2c1NC(=O)C1CCCO1 (configuration not stated)	-25	1	18*	1	-1	32	/
Cc1cc(C(=O)CCl)c(C)n1-c1cccc([N+](=O)[O-])c1	5	96*	12	2	1	-11	94*
CC(=O)c1c(C)oc2c1C(=O)c1ccccc1C2=O	8	46*	7	-19	3	/	56*
COc1ccccc1C1CC(c2cccs2)=NN1C(=O)CCC(=O)O (configuration not stated)	-7	-1	-1	-8	-2	-17	/
COc1ccc(C=NNC(=O)c2cccc(O)c2)cc1Cn1nc(C)c([N+](=O)[O-])c1C	6	/	/	/	/	/	/
S=C(NCCN1CCOCC1)NN=Cc1c2ccccc2cc2ccccc12	-2	/	/	/	/	/	/
Cc1cccc(C=NNC(=O)NC2CCCCC2)c1	3	/	/	/	/	/	/
COc1cccc(C=NNC(=O)c2cc3c(OC)cccc3[nH]2)c1OC	-3	/	/	/	/	/	/
Cc1cc(C)nc(N(C#N)CC(=O)N(c2ccccc2)C(C)C)n1	3	6	0	6	4	3	/
O=C(NNc1ccccc1[N+](=O)[O-])Nc1ccc(Cl)c(Cl)c1	1	-5	6	-5	5	8	/
CCOC(=O)CSc1nnc([C@H](CC(C)C)NC(=O)OC(C)(C)C)o1	-1	/	/	/	/	/	/
COc1ccc(C(=O)ON=C(C)c2cnccn2)cc1	1	/	/	/	/	/	/
COc1ccc(N2CSC3=C(C#N)C(c4ccc(OC)c(OC)c4)CC(=O)N3C2)c(OC)c1 (configuration not stated)	5	28	-3	-14	2	25	/
Nc1ccc(N2CCCCC2)cc1N1CCCCC1	3	57*	-3	-25	3	33	7
SMILES	UCH37 DUB inh	GSTO1 inh	Fh CTSL1 inh	PAD4 inh	PP5 primary	Apaf1 inhib	GSTO1 inh conf	others
COc1ccc(C(C)=NNc2ccc(F)cc2F)c(O)c1	5	/	/	/	/	/	/
C/C(CCc1ccc2c(c1)OCO2)=N\NC(=O)c1ccccc1	/	2	0	3	0	-8	/
C#CCOCCOCCOCCNc1nc(N2CCN(C(=O)[C@H](CCCCN)n3cc(CCCC)nn3)CC2)nc(N2CCN(C(=O)[C@H](CCCCN)n3cc(CCC(=O)O)nn3)CC2)n1	-1	25	4	0	-1	7	/
Cc1ccc(C(=O)c2coc3cc([N+](=O)[O-])c(O)c([N+](=O)[O-])c23)cc1	15	38*	-1	1	4	19	19
COCc1nc2ccccc2n1CCc1ccccc1	3	40*	0	-3	-1	-7	5
Cc1cc(C)c[n+](-c2nc3ccccc3nc2C(=C=[N-])C#N)c1	-3	45*	0	1	4	8	29
Cc1nc2ccccc2c(=O)n1/N=C/c1c(O)ccc2ccccc12	/	63*	5	-6	1	12	3
CCc1ccc(C(=O)Cn2ncc(Cl)c(Cl)c2=O)cc1	-3	21	2	6	1	23	/
CCCC(=NNC(=O)c1ccco1)c1ccc(Cl)s1	-1	/	/	/	/	/	/
Cc1ccc(C2CC(c3cccs3)=NN2C(=O)CCl)cc1 (configuration not stated)	/	87*	52*	7	4	16	97*
COC(=O)CCC(=O)OC1(C)C(=O)C2=CN(Cc3ccccc3)C(c3ccc(OC)cc3)=CC2=C(Br)C1=O (configuration not stated)	5	50*	-3	-27	10*	31	14
CCC(=O)N=c1ccn(C2=Nc3ccccc3NC2=C(C#N)C#N)cc1	4	63*	3	-4	-4	2	21
O=C(NCc1cccnc1)NC(C(F)(F)F)C(F)(F)F	-7	15	-1	-3	1	-2	/
O=C1C(=C(c2ccccc2)c2ccccc2)Nc2ccccc21	2	-2	5	-10	3	19	/
COC(=O)c1ccc(N2NC(=O)/C(=C/c3cc(OC)c(O)c(OC)c3)C2=O)cc1	6	37*	12	0	1	4	/
Cc1ccn2cc(-c3ccc(O)c(O)c3)nc2c1	-5	60*	-5	-1	2	0	12
O=C(Nc1ccccc1)NN(C(=O)CCl)c1ccccc1	2	82*	13	-2	1	7	88*
Nc1c(S(=O)(=O)O)cc(NC(=O)c2ccccc2)c2c1C(=O)c1ccccc1C2=O	33*	41*	6	4	7	25	63*
O=C(O)c1ccc(CSc2ncn[nH]2)cc1	5	6	1	-1	0	-11	/
CC(=NNc1ccc([N+](=O)[O-])cc1)c1ccco1	1	/	/	/	/	/	/
C=CCOc1c(Cl)cc(C=NO)cc1OC	6	/	/	/	/	/	/
CC(=O)Nc1ccccc1OCC(=O)c1cc(C)n(Cc2cccs2)c1C	3	-5	3	1	-1	16	/
COc1ccc(OC)c(C=NNC(=O)CCCC(=O)Nc2cccc(Br)c2)c1	-141	/	/	/	/	/	/
Cc1cc(C)nc(SCc2ccc(C(=O)NN=C3CCCC(=O)C3)cc2)n1	4	/	/	/	/	/	/
c1ccc(CCCOCCC2CO2)cc1 (configuration not stated)	/	96*	-7	1	0	1	94*	GSTO1 ABPP inh=60
